Calls of active or inactive are those of the source. The rule behind the calls is not given here.
Assays:
[1] = tested on: Rattus norvegicus; assay: Antiarthritic activity in Sprague-Dawley rat model of arthritis assessed as decrease in CFA-induced synovial hyperplasia at 60 mg/kg, ig administered daily for 28 days starting from 14 days post-immunization and measured every 3 days by H and E staining based histopathological analysis; type: functional, organism-based; conditions: time 28.0 day
[2] = tested on: Rattus norvegicus; assay: Antiarthritic activity in Sprague-Dawley rat model of CFA-induced arthritis assessed as intact joint cavity at 60 mg/kg, ig administered daily for 28 days starting from 14 days post-immunization and measured every 3 days by H and E staining based histopathological analysis; type: functional, organism-based; conditions: time 28.0 day
[3] = tested on: RAW264.7; assay: Cytotoxicity against mouse RAW264.7 cells assessed as reduction in cell viability incubated for 24 hrs in presence of LPS by MTT assay; type: cell-based; conditions: RAW264.7, 24 h
[4] = tested on: RAW264.7; assay: Antiinflammatory activity in mouse RAW264.7 cells assessed as inhibition of LPS-induced nitric oxide production at 10 uM preincubated for 1 hr followed by LPS stimulation and measured after 24 hrs by Griess reagent-based assay relative to control; type: functional; conditions: time 25 hrs
Method in brief: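 RAW264.7 cells (7 × 10^4/well, used 24 h after seeding) in DMEM with 10% heat-inactivated FBS, 37 °C, 5% CO2. Pretreated 1 h with compound (10 µM screen; 0.625–10 µM dose series), then LPS 0.5 µg/mL for 24 h. Supernatant mixed 1:1 with Griess reagent, 15 min at room temperature, absorbance read at […].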

[5] = tested on: RAW264.7; assay: Antiinflammatory activity in mouse RAW264.7 cells assessed as inhibition of LPS-induced nitric oxide production preincubated for 1 hr followed by LPS stimulation and measured after 24 hrs by Griess reagent-based assay; type: functional, cell-based
[6] = tested on: RAW264.7; assay: Cytotoxicity against mouse RAW264.7 cells assessed as reduction in cell viability at 20 uM incubated for 24 hrs by MTT assay; type: cell-based; conditions: raw264.7, 24 h
Method in brief: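 RAW264.7 cells (1 × 10^4/well, used 24 h after seeding) exposed to 20 µM for 24 h. MTT (5 mg/mL stock) added for 4 h, supernatant removed, crystals dissolved in DMSO with 10–15 min shaking, absorbance at 492 nm.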

[7] = tested on: RAW264.7; assay: Cytotoxicity against mouse RAW264.7 cells assessed as reduction in cell viability incubated for 24 hrs in absence of LPS by MTT assay; type: cell-based; conditions: RAW264.7, 24 h

SMILES | Activity [1] | Activity [2] | IC50 [3] | inhibition at 10 µM [4] | IC50 [5] | Activity [6] | IC50 [7]
COC1=C[C@@H]2[C@@H]3Cc4ccc(OC)c(O)c4[C@]2(CCN3C)CC1=O | Active | Active |  |  |  |  | 
COc1cc(OC)c2c(c1)C(C(O)c1ccc(OCc3ccc(C#N)cc3)cc1)OC2=O (stereo unspecified) |  |  | > 40 µM | 60.8% | 7.36 µM | Non-Toxic | > 40 µM
O=C1OC(Cc2nc(-c3ccc(-c4ccccc4)cc3)no2)c2ccccc21 (stereo unspecified) |  |  | > 40 µM | 25.2% | > 10 µM | Non-Toxic | > 40 µM
O=C1OC(Cc2nc(-c3ccc(Oc4ccccc4)cc3)no2)c2ccccc21 (stereo unspecified) |  |  | > 40 µM | 10% | > 10 µM | Non-Toxic | > 40 µM
COCCCOc1ccc(C(O)C2OC(=O)c3c(OC)cc(OC)cc32)cc1 (stereo unspecified) |  |  | > 40 µM | 89.5% | 1.26 µM | Non-Toxic | > 40 µM
CCCCOc1ccc(C(O)C2OC(=O)c3c(OC)cc(OC)cc32)cc1 (stereo unspecified) |  |  | > 40 µM | 83.7% | 1.8 µM | Non-Toxic | > 40 µM
O=C1OC(Cc2nc(-c3ccccc3)no2)c2ccccc21 (stereo unspecified) |  |  | > 40 µM | 13% | > 10 µM | Non-Toxic | > 40 µM
COCCCCOc1ccc(C(O)C2OC(=O)c3c(OC)cc(OC)cc32)cc1 (stereo unspecified) |  |  | > 40 µM | 50.3% | 8.21 µM | Non-Toxic | > 40 µM
COCCOc1ccc(C(O)C2OC(=O)c3c(OC)cc(OC)cc32)cc1 (stereo unspecified) |  |  | > 40 µM | 41.4% | > 10 µM | Non-Toxic | > 40 µM
COc1cc(OC)c2c(c1)C(C(O)c1ccc(OCc3ccc(Cl)cc3)cc1)OC2=O (stereo unspecified) |  |  | > 40 µM | 75.1% | 4.32 µM | Non-Toxic | > 40 µM
CCOCCOc1ccc(C(O)C2OC(=O)c3c(OC)cc(OC)cc32)cc1 (stereo unspecified) |  |  | > 40 µM | 42.9% | > 10 µM | Non-Toxic | > 40 µM
O=C1OC(Cc2nc(Cc3ccccc3)no2)c2ccccc21 (stereo unspecified) |  |  | > 40 µM | 25.1% | > 10 µM | Non-Toxic | > 40 µM
COc1cc(OC)c2c(c1)C(C(O)c1ccc(OCc3ccc(OC(F)(F)F)cc3)cc1)OC2=O (stereo unspecified) |  |  | > 40 µM | 62.8% | 8.14 µM | Non-Toxic | > 40 µM
COc1ccc2c(c1)c(CC(=O)O)c(C)n2C(=O)c1ccc(Cl)cc1 [INDOMETHACIN] |  |  | > 40 µM | 61.6% | > 10 µM |  | > 40 µM
COc1cc(OC)c2c(c1)C(C(O)c1ccc(O)cc1)OC2=O (stereo unspecified) |  |  | > 40 µM | 46.1% | > 10 µM | Non-Toxic | > 40 µM
CCOc1ccc(C(O)C2OC(=O)c3c(OC)cc(OC)cc32)cc1 (stereo unspecified) |  |  | > 40 µM | 43.2% | > 10 µM | Non-Toxic | > 40 µM

SMILES | Activity [1] | Activity [2] | IC50 [3] | inhibition at 10 µM [4] | IC50 [5] | Activity [6] | IC50 [7]
COc1cc(OC)c2c(c1)C(C(O)c1ccc(OCc3ccccc3)cc1)OC2=O (stereo unspecified) |  |  | > 40 µM | 41.2% | > 10 µM | Non-Toxic | > 40 µM
COc1cc(OC)c2c(c1)/C(=C/c1ccc(OCc3ccc(F)cc3)cc1)OC2=O |  |  | > 40 µM | 48.2% | > 10 µM | Non-Toxic | > 40 µM
CCCOc1ccc(C(O)C2OC(=O)c3c(OC)cc(OC)cc32)cc1 (stereo unspecified) |  |  | > 40 µM | 53.2% | 9.26 µM | Non-Toxic | > 40 µM
COc1cc(OC)c2c(c1)C(C(O)c1ccc(OCCOc3ccccc3)cc1)OC2=O (stereo unspecified) |  |  | > 40 µM | 41.2% | > 10 µM | Non-Toxic | > 40 µM
COc1ccc(/C=C2\OC(=O)c3c(OC)cc(OC)cc32)cc1 |  |  | > 40 µM | 36.3% | > 10 µM | Non-Toxic | > 40 µM
COc1cc(OC)c2c(c1)C(C(O)c1ccc(OCc3ccc(Br)cc3)cc1)OC2=O (stereo unspecified) |  |  | > 40 µM | 68.1% | 6.53 µM | Non-Toxic | > 40 µM
COc1cc(OC)c2c(c1)C(C(O)c1ccc(OCc3ccc(C)cc3)cc1)OC2=O (stereo unspecified) |  |  | > 40 µM | 82.1% | 3.12 µM | Non-Toxic | > 40 µM
COc1ccc(C(O)C2OC(=O)c3c(OC)cc(OC)cc32)cc1 (stereo unspecified) |  |  | > 40 µM | 38.7% | > 10 µM | Non-Toxic | > 40 µM
COc1cc(OC)c2c(c1)C(C(O)c1ccc(OCC(C)C)cc1)OC2=O (stereo unspecified) |  |  | > 40 µM | 48.6% | > 10 µM | Non-Toxic | > 40 µM
COc1cc(OC)c2c(c1)C(C(O)c1ccc(OCc3ccc(OC(F)F)cc3)cc1)OC2=O (stereo unspecified) |  |  | > 40 µM | 67.6% | 5.03 µM | Non-Toxic | > 40 µM
CCCCCCOc1ccc(C(O)C2OC(=O)c3c(OC)cc(OC)cc32)cc1 (stereo unspecified) |  |  | > 40 µM | 62.2% | 5.36 µM | Non-Toxic | > 40 µM
C=CCCOc1ccc(C(O)C2OC(=O)c3c(OC)cc(OC)cc32)cc1 (stereo unspecified) |  |  | > 40 µM | 87.2% | 1.33 µM | Non-Toxic | > 40 µM
COc1cc(OC)c2c(c1)/C(=C/c1ccc(OCc3ccccc3)cc1)OC2=O |  |  | > 40 µM | 44.3% | > 10 µM | Non-Toxic | > 40 µM
Cc1noc(CC2OC(=O)c3ccccc32)n1 (stereo unspecified) |  |  | > 40 µM | 24.3% | > 10 µM | Non-Toxic | > 40 µM
COc1cc(OC)c2c(c1)C(C(O)c1ccc(OCC3CCCCC3)cc1)OC2=O (stereo unspecified) |  |  | > 40 µM | 27.4% | > 10 µM | Non-Toxic | > 40 µM

Reference: ChEMBL document CHEMBL4765431, “Novel phthalide derivatives: Synthesis and anti-inflammatory activity in vitro and in vivo” (Eur J Med Chem, 2020)
